Assay results taken from ChEMBL document CHEMBL4706770, “SD-91 as A Potent and Selective STAT3 Degrader Capable of Achieving Complete and Long-Lasting Tumor Regression” (ACS Med Chem Lett, 2021).
Activity calls are given as the source filed them. The rule behind the calls is not given here.

How the values were obtained:
Mus musculus [1] = assay: In vivo induction of STAT3 degradation in SCID mouse xenografted with human SU-DHL-1 cells assessed as reduction in total STAT3 level in tumor tissue at 50 mg/kg, iv measured after 24 hrs by immunoblotting analysis; assay type: functional, organism-based
How it was run: (§1)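 SCID mice bearing MOLM-16 or SU-DHL-1 xenografts given a single iv dose of 50 mg/kg or dosing vehicle. Tumor lysates immunoblotted for p-STAT3 Y705 and total STAT3 at time points up to 48 h (MOLM-16) and 24 h (SU-DHL-1).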

[2] = Antitumor activity against human MOLM16 cells xenografted in SCID mouse assessed as tumor regression at 50 mg/kg, iv administered weekly measured after 2 weeks; assay type: functional
How it was run: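 SCID mice bearing MOLM-16 xenografts given compound iv once weekly at 25 or 50 mg/kg. Tumor volume and body weight measured every 2 days. Growth inhibition expressed against vehicle-treated controls.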

Mus musculus [3] = assay: In vivo induction of STAT6 degradation in SCID mouse xenografted with human MOLM16 cells assessed as reduction in STAT6 in tumor tissue at 50 mg/kg, iv measured after 24 hrs by immunoblotting analysis; assay type: functional, organism-based
How it was run: (§2)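 SCID mice bearing MOLM-16 tumors given a single iv dose of 50 mg/kg or dosing vehicle. Tumor lysates immunoblotted for STAT3, STAT1 and STAT6 at time points from 1 h to at least 24 h.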

Mus musculus [4] = assay: In vivo induction of STAT3 degradation in SCID mouse xenografted with human MOLM16 cells assessed as reduction in total STAT3 level in tumor tissue at 50 mg/kg, iv measured after 24 hrs by immunoblotting analysis; assay type: functional, organism-based; how it was run: as §1
[5] = target: Signal transducer and activator of transcription 3 (Homo sapiens, UniProt P40763); assay: Binding affinity to human recombinant STAT3 assessed as dissociation constant incubated for 15 mins by biolayer interferometry
How it was run: (§3)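 Biolayer interferometry with recombinant human STAT1, STAT2, STAT3, STAT4, STAT5A, STAT5B or STAT6 proteins containing their SH2 domain. Compound run in 2× serial dilutions from 200 nM. Kd taken from steady-state fitting of equilibrium responses against concentration using a 1:1 binding model.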

[6] = target: Signal transducer and activator of transcription 2 (Homo sapiens, UniProt P52630); assay: Binding affinity to human recombinant STAT2 assessed as dissociation constant incubated for 15 mins by biolayer interferometry; how it was run: as §3
Mus musculus [7] = assay: In vivo induction of STAT1 degradation in SCID mouse xenografted with human MOLM16 cells assessed as reduction in STAT1 in tumor tissue at 50 mg/kg, iv measured after 24 hrs by immunoblotting analysis; assay type: functional, organism-based; how it was run: as §2
Mus musculus [8] = assay: In vivo induction of STAT3 degradation in SCID mouse xenografted with human SU-DHL-1 cells assessed as reduction in phosphorylated STAT3 level in tumor tissue at 50 mg/kg, iv measured after 24 hrs by immunoblotting analysis; assay type: functional, organism-based; how it was run: as §1
[9] = (§4) Stability of compound in buffer pH 8 assessed as conversion to (2-(((5S,8S,10aR)-8-(((S)-5-amino-1-(benzhydrylamino)-1,5-dioxopentan-2-yl)carbamoyl)-3-(8-(2-(2,6-dioxopiperidin-3-yl)-1-oxoisoindolin-4-yl)oct-7-ynoyl)-6-oxodecahydropyrrolo[1,2-a][1,5]diazocin-5-yl)carbamoyl)-1H-indole-5-carbonyl)phosphonic acid by measuring half life by LC/MS/MS analysis; assay type: physicochemical
How it was run: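 SD-36 incubated in pH 8 buffer at room temperature; percentages of parent and hydrolysis products followed over time; half-life of conversion derived from the time course.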

[10] = target: T1, Protein cereblon/Signal transducer and activator of transcription 6 (Homo sapiens) (UniProt P42226+Q96SW2); assay: Protac activity at CRBN/STAT6 in human SUP-M2 cells assessed as STAT6 degradation at 0.25 to 100 uM incubated for 4 hrs by Western blot analysis; assay type: cell-based; conditions: SUPM2, dose 0.25-100 µM
[11] = target: T1, Protein cereblon/Signal transducer and activator of transcription 6 (Homo sapiens); assay: Protac activity at CRBN/STAT6 in human SU-DHL-1 cells assessed as STAT6 degradation at 0.25 to 100 uM incubated for 4 hrs by Western blot analysis; assay type: cell-based; conditions: dose 0.25-100 µM
[12] = (§5) Drug metabolism buffer pH 4 assessed as conversion to (2-(((5S,8S,10aR)-8-(((S)-5-amino-1-(benzhydrylamino)-1,5-dioxopentan-2-yl)carbamoyl)-3-(8-(2-(2,6-dioxopiperidin-3-yl)-1-oxoisoindolin-4-yl)oct-7-ynoyl)-6-oxodecahydropyrrolo[1,2-a][1,5]diazocin-5-yl)carbamoyl)-1H-indole-5-carbonyl)phosphonic acid by measured after 96 hrs at 37 degC by LC/MS/MS analysis
[13] = target: T2, Protein cereblon/Signal transducer and activator of transcription 5A (Homo sapiens) (UniProt P42229+Q96SW2); assay: Protac activity at CRBN/STAT5 in human SUP-M2 cells assessed as STAT5 degradation at 0.25 to 100 uM incubated for 4 hrs by Western blot analysis; assay type: cell-based; conditions: SUPM2, dose 0.25-100 µM
[14] = target: T1, Protein cereblon/Signal transducer and activator of transcription 6 (Homo sapiens); assay: Protac activity at CRBN/STAT6 in human MOLM16 cells assessed as STAT6 degradation at 0.25 to 100 uM incubated for 4 hrs by Western blot analysis; assay type: cell-based; conditions: dose 0.25-100 µM
How it was run: (§6)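 Cells treated 4 h with compounds across 25 nM to 100 μM; STAT proteins detected by Western blot with GAPDH as loading control; STAT3 DC50 estimated by densitometry of STAT3 relative to GAPDH. Applies to MOLM-16 for all STATs, and to SU-DHL-1 and SUP-M2 for STAT3.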

[15] = as §4, with “life at 37 degC” for “life”; assay type: physicochemical
How it was run: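 SD-36 incubated in pH 8 buffer at 37 °C; percentages of parent and hydrolysis products followed over time; half-life of conversion derived from the time course.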

[16] = as §5, with “in complete cell culture medium” for “buffer pH 4”, “as” for “as conversion to”, “acid” for “acid by measured”, “24” for “96”, “hrs” for “hrs at 37 degC”
How it was run: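 Parent compound incubated in the cell culture medium used for the cellular assays, with or without cells, at 37 °C. Percentages of the hydrolysis product and the glutarimide ring-opened product measured at time points up to 96 h.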

[17] = target: T3, Protein cereblon/Signal transducer and activator of transcription 3 (Homo sapiens, UniProt P40763+Q96SW2); assay: Protac activity at CRBN/STAT3 in human SUP-M2 cells assessed as degradation of STAT3 incubated for 4 hrs by western blot analysis; assay type: cell-based; how it was run: as §6
Target sequence in this assay (P40763 whole entry): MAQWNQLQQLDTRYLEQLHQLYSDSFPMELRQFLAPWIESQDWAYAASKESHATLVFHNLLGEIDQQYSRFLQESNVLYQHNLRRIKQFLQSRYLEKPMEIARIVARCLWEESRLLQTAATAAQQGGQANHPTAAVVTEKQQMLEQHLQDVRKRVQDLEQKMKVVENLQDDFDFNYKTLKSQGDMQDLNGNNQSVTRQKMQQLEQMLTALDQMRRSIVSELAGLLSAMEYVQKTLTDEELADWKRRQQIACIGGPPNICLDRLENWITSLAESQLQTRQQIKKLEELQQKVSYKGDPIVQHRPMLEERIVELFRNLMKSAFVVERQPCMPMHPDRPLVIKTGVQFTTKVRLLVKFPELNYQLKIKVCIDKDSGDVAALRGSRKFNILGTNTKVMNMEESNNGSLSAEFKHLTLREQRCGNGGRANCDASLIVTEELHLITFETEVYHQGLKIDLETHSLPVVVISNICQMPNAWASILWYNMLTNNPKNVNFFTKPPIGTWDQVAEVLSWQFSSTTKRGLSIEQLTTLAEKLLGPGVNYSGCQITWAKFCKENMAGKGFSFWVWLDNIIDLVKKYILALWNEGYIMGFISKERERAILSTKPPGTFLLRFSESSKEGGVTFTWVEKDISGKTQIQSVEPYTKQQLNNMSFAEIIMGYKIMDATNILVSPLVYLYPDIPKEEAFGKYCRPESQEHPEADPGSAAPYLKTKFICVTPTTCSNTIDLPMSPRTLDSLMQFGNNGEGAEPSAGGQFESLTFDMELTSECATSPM
Target sequence in this assay (Q96SW2 whole entry): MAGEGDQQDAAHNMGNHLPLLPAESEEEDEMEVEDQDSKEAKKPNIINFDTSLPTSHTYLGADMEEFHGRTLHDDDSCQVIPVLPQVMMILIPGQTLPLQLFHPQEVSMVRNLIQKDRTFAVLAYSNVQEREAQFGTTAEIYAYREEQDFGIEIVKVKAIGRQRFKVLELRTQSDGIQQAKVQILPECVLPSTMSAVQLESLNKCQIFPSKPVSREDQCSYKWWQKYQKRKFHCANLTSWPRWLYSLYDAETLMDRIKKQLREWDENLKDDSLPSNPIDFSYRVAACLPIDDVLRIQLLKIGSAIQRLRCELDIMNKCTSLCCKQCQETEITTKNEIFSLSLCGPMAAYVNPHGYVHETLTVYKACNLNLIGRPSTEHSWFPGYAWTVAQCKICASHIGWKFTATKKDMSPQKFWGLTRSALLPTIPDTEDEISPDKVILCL

[18] = target: T3, Protein cereblon/Signal transducer and activator of transcription 3; assay: In vivo protac activity at CRBN/STAT3 degradation in SCID mouse xenografted with human MOLM16 cells assessed as reduction in STAT3 in tumor tissue at 50 mg/kg, iv measured after 24 hrs by immunoblotting analysis; assay type: functional, organism-based; how it was run: as §2
Target sequence in this assay (P40763 2-770 limits assumed): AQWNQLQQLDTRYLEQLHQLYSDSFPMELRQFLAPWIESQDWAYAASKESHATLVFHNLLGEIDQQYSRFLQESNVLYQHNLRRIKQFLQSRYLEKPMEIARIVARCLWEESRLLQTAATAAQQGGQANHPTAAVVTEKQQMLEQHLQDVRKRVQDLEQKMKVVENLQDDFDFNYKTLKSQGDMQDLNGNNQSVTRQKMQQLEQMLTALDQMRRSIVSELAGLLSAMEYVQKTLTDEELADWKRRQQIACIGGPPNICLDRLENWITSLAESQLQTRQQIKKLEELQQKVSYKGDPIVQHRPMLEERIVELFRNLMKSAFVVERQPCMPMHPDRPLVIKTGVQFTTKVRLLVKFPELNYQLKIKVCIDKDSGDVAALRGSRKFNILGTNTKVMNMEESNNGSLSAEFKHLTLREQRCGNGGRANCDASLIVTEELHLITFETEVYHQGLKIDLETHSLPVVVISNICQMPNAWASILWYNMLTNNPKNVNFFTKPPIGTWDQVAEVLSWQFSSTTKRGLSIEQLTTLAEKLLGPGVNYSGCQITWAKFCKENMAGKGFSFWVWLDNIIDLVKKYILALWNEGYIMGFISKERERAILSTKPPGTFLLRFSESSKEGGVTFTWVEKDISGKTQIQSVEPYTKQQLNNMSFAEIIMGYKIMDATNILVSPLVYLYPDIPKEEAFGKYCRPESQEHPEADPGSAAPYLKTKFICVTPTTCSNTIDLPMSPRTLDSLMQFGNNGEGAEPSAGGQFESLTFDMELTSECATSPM
Target sequence in this assay (Q96SW2 whole entry partner): as the sequence (Q96SW2 whole entry) above

[19] = target: T1, Protein cereblon/Signal transducer and activator of transcription 6 (Homo sapiens); assay: In vivo protac activity at CRBN/STAT6 degradation in SCID mouse xenografted with human MOLM16 cells assessed as reduction in STAT6 in tumor tissue at 50 mg/kg, iv measured after 24 hrs by immunoblotting analysis; assay type: functional, organism-based; how it was run: as §2
[20] = target: T2, Protein cereblon/Signal transducer and activator of transcription 5A (Homo sapiens); assay: Protac activity at CRBN/STAT5 in human MOLM16 cells assessed as STAT5 degradation at 0.25 to 100 uM incubated for 4 hrs by Western blot analysis; assay type: cell-based; conditions: dose 0.25-100 µM; how it was run: as §6

T1 sequence (P42226 2-847 limits assumed): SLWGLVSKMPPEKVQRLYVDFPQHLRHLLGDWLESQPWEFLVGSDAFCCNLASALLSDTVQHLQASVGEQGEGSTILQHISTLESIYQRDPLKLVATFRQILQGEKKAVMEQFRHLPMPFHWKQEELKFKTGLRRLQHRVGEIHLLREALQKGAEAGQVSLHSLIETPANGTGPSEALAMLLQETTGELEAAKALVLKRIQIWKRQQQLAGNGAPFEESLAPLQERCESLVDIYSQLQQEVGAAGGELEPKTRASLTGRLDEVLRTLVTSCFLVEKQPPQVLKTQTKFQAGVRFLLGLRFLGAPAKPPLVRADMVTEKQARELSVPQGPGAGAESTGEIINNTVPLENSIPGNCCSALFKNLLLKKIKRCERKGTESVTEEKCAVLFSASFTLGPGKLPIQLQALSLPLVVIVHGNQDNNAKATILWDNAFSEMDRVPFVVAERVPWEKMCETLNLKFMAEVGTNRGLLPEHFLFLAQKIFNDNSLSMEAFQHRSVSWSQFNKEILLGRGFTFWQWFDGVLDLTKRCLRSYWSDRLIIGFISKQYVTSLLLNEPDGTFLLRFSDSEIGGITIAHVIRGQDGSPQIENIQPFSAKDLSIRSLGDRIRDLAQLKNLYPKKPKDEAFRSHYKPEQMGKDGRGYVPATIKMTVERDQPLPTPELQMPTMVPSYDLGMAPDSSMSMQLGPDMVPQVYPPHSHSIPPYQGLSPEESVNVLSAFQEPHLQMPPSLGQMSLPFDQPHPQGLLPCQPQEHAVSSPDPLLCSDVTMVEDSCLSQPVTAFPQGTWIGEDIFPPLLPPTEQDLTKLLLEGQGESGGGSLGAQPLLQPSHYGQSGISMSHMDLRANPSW
T1 sequence (Q96SW2 whole entry partner): as the sequence (Q96SW2 whole entry) above
T2 sequence (P42229 whole entry, looked up): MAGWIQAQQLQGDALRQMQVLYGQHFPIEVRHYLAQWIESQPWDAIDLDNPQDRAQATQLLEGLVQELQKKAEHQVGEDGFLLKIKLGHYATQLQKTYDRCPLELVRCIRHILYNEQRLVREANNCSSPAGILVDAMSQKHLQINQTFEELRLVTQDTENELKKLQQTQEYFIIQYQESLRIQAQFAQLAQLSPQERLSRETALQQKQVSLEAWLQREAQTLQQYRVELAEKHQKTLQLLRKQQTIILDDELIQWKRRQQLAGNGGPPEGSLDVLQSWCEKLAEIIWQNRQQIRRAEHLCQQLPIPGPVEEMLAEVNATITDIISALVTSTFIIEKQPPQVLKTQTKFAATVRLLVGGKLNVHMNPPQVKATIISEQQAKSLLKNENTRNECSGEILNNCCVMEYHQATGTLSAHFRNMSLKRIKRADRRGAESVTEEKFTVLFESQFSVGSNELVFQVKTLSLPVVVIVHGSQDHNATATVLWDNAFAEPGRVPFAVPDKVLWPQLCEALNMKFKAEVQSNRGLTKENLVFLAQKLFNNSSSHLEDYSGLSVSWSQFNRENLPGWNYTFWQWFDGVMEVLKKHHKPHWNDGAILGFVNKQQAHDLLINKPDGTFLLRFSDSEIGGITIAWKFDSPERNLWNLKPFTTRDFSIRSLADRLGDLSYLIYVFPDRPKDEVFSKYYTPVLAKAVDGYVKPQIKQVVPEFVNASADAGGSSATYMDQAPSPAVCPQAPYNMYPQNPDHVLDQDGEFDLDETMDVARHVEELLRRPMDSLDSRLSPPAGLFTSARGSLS
T2 sequence (Q96SW2 whole entry, looked up): as the sequence (Q96SW2 whole entry) above
Sequence of Signal transducer and activator of transcription 3 (P40763 whole entry, the tested form may be a part): as the sequence (P40763 whole entry) above
Sequence of Signal transducer and activator of transcription 2 (P52630 whole entry): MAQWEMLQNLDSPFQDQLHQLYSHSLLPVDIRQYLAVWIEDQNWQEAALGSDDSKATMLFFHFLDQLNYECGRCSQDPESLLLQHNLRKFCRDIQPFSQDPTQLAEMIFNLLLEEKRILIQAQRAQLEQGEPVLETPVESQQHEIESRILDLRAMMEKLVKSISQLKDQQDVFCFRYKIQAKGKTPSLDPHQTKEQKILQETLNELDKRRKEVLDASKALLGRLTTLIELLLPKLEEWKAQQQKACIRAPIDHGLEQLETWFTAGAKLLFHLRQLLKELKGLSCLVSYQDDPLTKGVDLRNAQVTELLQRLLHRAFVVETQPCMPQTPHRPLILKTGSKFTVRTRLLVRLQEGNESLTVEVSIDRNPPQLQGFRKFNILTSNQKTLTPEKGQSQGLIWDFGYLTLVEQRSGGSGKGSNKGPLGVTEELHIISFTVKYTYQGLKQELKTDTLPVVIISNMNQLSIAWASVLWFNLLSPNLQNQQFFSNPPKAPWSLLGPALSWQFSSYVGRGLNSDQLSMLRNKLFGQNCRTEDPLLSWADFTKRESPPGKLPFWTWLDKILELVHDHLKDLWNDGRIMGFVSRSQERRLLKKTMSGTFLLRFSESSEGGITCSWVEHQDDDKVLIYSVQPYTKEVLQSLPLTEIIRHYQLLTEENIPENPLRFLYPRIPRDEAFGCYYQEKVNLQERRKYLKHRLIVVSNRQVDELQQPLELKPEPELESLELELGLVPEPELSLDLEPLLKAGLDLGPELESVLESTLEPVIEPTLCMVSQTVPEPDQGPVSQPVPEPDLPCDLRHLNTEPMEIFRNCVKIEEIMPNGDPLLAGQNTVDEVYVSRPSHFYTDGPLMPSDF

Compound	Activity (Mus musculus [1])	Activity [2] [%]	Activity (Mus musculus [3])	Activity (Mus musculus [4])	Kd [5] [nM]	Kd [6] [nM]	Activity (Mus musculus [7])	Activity (Mus musculus [8])	t1/2 [9] [h]	Activity [10]	Activity [11]	Drug metabolism [12] [%]	Activity [13]	Activity [14]	t1/2 [15] [h]	Drug metabolism [16] [%]	DC50 [17] [nM]	Activity [18]	Activity [19]	Activity [20]
NC(=O)CC[C@H](NC(=O)[C@@H]1CC[C@@H]2CCN(C(=O)CCCCCC#Cc3cccc4c3CN(C3CCC(=O)NC3=O)C4=O)C[C@H](NC(=O)c3cc4cc(C(=O)P(=O)(O)O)ccc4[nH]3)C(=O)N21)C(=O)NC(c1ccccc1)c1ccccc1 (stereo not given in full)	Active	100	inactive	Active	28	> 10	inactive	Active	–	–	–	–	–	–	–	–	–	–	–	–
NC(=O)CC[C@H](NC(=O)[C@@H]1CC[C@@H]2CCN(C(=O)CCCCCC#Cc3cccc4c3CN(C3CCC(=O)NC3=O)C4=O)C[C@H](NC(=O)c3cc4cc(C(F)(F)P(=O)(O)O)ccc4[nH]3)C(=O)N21)C(=O)NC(c1ccccc1)c1ccccc1 (stereo not given in full)	–	–	–	–	–	–	–	–	22	inactive	inactive	25	inactive	inactive	4	90	2500	Active	inactive	inactive
